Laboratory results from article PMC6403082 (International Journal of Neuropsychopharmacology, 2018).
Read-outs that look alike come from different tables or passages of the source. Peptide text beside a SMILES is read from it.

Tests used:
NMDA, PCP = experiment: Radioligand displacement, NMDA PCP site; type: binding; conditions: 30 μM test compound
NMDA, MK-801 = experiment: Radioligand displacement, NMDA MK-801 site; type: binding; conditions: 30 μM test compound; inhibition >50% considered meaningful
NMDA, glycine = NMDA, glycine (Homo sapiens, UniProt Q05586); experiment: Radioligand displacement, NMDA glycine site; type: binding; conditions: 30 μM test compound
NMDA, glutamate = experiment: Radioligand displacement, NMDA glutamate site; type: binding; conditions: 30 μM test compound
NMDA, polyamine = experiment: Radioligand displacement, NMDA polyamine site; type: binding; conditions: 30 μM test compound
[1] = system: NMDAR current in rat cortical slices; conditions: 100 μM 7-CK; ref Kemp et al., 1988; cited from earlier work
[2] = system: NMDAR in rat primary cortical neurons; experiment: Intracellular Ca2+ influx; type: cell-based; conditions: for Effect on 10 μM NMDA-induced calcium response: 300 μM 7-CK or 10 μM MDL; for EC50: rat primary cortical neurons
[3] = target: mutant NR1-NR2B receptors (NR1 F484A/T518L) (Homo sapiens, UniProt Q05586+Q13224, F484A/T518L); experiment: [3H] MK-801 binding at glycine-site mutant NR1-NR2B; type: biochemical; conditions: NR1 F484A/T518L loss-of-function glycine-site mutant vs wild-type NR1-NR2B
Sequence of mutant NR1-NR2B receptors (NR1 F484A/T518L) (Q13224 27-1484, other chains not shown): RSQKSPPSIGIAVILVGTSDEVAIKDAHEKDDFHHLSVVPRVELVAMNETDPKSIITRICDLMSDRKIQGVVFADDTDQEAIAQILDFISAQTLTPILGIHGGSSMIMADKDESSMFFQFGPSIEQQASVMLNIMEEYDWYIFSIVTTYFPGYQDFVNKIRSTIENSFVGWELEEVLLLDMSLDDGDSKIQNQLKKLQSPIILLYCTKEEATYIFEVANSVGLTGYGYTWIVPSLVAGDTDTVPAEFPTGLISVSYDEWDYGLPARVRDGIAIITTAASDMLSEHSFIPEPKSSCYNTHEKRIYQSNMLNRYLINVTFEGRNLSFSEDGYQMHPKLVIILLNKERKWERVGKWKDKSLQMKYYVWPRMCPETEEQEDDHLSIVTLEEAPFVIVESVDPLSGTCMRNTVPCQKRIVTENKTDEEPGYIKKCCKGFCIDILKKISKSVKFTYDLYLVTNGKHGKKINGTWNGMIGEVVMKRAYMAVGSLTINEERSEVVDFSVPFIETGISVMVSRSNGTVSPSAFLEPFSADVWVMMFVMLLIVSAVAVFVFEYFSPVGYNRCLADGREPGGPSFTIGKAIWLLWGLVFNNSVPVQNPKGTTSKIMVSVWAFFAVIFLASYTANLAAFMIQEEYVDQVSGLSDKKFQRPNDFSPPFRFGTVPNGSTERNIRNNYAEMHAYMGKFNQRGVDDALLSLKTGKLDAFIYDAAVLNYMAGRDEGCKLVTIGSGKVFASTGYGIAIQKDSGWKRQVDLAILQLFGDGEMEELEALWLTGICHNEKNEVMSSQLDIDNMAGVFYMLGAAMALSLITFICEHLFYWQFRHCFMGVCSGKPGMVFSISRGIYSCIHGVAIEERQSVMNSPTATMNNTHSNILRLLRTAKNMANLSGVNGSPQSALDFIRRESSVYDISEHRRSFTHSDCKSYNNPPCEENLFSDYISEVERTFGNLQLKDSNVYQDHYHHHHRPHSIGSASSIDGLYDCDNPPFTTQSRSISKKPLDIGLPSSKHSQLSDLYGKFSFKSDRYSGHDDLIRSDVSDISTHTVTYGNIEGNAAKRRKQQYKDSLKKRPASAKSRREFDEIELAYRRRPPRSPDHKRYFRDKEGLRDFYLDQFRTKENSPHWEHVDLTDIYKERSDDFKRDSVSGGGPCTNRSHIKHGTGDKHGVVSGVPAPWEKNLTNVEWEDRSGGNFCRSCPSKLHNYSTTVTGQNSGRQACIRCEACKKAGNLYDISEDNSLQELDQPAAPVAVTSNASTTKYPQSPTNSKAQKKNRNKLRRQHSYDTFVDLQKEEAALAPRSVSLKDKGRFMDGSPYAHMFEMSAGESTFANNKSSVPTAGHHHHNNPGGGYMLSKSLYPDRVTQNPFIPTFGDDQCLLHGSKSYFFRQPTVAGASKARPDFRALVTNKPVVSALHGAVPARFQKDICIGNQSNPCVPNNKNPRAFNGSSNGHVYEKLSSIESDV
Summary of the method: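 Crude membranes from transiently transfected HEK cells (NR1-NR2B, wild-type or NR1 F484A/T518L glycine-site mutant), washed in 10 mM Tris·acetate pH 7.4, homogenised, pelleted at 51 500 × g, all at 4°C. […] Then […] [3H] MK-801 (22.5 Ci/mmol) added for 15 min (nonequilibrium), and filtered. n = 18, 2-tailed t test.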

[4] = mPFC microdialysis of rapastinel; type: in vivo; conditions: rat, sc
Summary of the method: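 Freely moving rats had guide cannulae implanted in mPFC (AP +3.2, L +0.5, V −1.5 mm from bregma/dura). After 7 days of recovery, a probe was inserted (3-mm membrane, 50 kDa cutoff) and perfused with aCSF at 1 μL/min (148 NaCl, 4 KCl, 0.8 MgCl2, 1.4 CaCl2, 1.2 Na2HPO4, 0.3 NaH2PO4 mM; pH 7.2). Test compound was given s.c. in sterile saline.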

[5] = target: mutant NR2B (R393E) NMDAR in HEK293 cells (Homo sapiens, UniProt Q05586+Q13224, R393E); experiment: Intracellular calcium response in HEK cells, NR2B R393E; type: cell-based
Sequence of mutant NR2B (R393E) NMDAR in HEK293 cells (Q13224 27-1484 R393E, other chains not shown): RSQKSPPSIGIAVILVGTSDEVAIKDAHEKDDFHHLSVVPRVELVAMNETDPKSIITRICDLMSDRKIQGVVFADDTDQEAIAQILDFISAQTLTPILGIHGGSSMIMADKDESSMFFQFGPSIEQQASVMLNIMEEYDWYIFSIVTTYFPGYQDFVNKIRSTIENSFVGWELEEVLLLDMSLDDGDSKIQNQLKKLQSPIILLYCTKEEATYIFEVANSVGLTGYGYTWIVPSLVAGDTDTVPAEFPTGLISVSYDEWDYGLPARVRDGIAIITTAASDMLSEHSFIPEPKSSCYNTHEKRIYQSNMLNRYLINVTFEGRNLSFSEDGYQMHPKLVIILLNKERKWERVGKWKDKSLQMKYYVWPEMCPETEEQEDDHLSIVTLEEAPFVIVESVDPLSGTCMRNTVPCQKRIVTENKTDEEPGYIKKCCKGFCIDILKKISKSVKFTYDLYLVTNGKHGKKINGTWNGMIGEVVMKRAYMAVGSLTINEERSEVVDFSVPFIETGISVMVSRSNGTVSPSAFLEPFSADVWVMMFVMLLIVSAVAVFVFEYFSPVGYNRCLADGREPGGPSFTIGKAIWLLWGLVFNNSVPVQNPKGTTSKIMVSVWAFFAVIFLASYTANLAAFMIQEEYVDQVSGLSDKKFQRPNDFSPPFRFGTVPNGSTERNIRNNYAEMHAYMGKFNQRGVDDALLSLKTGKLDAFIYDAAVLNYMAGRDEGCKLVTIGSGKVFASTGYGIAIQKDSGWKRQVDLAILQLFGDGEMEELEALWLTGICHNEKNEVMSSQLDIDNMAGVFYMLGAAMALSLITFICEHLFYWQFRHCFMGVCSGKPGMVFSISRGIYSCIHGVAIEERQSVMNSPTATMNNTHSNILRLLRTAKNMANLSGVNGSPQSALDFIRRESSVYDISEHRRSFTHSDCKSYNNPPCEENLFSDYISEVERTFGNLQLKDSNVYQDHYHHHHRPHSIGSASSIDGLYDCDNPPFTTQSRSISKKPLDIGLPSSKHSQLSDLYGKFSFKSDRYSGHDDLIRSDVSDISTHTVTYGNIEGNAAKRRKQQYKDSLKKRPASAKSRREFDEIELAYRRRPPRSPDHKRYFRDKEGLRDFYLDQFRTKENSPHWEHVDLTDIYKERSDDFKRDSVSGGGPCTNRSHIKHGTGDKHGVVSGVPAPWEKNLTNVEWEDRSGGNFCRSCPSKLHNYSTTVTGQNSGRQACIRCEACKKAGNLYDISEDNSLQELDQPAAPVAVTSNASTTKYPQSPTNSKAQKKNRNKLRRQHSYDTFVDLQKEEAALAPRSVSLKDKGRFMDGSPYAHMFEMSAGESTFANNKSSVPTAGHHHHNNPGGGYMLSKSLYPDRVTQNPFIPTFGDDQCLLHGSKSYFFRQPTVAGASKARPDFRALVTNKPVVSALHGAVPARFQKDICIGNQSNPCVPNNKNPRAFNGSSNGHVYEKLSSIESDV

Compound: CNC1(c2ccccc2Cl)CCCCC1=O (racemic) [(R,S)-ketamine]
- NMDA, PCP (%) radioligand displacement (NMDA, PCP): 94%
- NMDA, MK-801(%) radioligand displacement (NMDA, MK-801): 96%
- NMDA, glycine (%) radioligand displacement (NMDA, glycine): 17%
- NMDA, glutamate (%) radioligand displacement (NMDA, glutamate): −5%
- NMDA, polyamine (%) radioligand displacement (NMDA, polyamine): −16%

Compound: O=C(O)c1cc(O)c2ccc(Cl)cc2n1 [7-CK, 7-chlorokynurenic acid]
- Effect on NMDAR current in rat cortical slices [1]: completely blocked
- Effect on 10 μM NMDA-induced calcium response [2]: completely abolished

Compound: N[C@H](CCCP(=O)(O)O)C(=O)O [(2R)-amino-5-phosphonopentanoate]
- Effect on calcium response to NMDA + rapastinel + 7-CK ([2]; 100 μM co-infused): inhibited the calcium response

Compound: N[C@H](CO)C(=O)O [D-serine]
- EC50 ([2]; read-out: EC50, [Ca2+]i mobilization (D-serine)): 290 nM

Compound: NCC(=O)O [Glycine, glycine]
- Enhancement of [3H] MK-801 binding at mutant receptors [3]: failed to enhance

Compound: O=C(O)/C(=C/c1c(C(=O)O)[nH]c2cc(Cl)cc(Cl)c12)c1ccccc1 [MDL]
- Block of NMDAR activation by 10 μM NMDA and 100 μM D-serine ([2]; 10 μM MDL, n = 5): −98.5 ± 0.2%
- Effect on 10 μM NMDA-induced calcium response [2]: completely abolished

Compound: CN[C@H](CC(=O)O)C(=O)O [NMDA, N-methyl-D-aspartate]
- EC50 ([2]; read-out: EC50, [Ca2+]i mobilization (NMDA)): 2800 nM

Compound: CN[C@@]1(c2ccccc2Cl)CCCCC1=O [R-ketamine]
- NMDA, PCP (%) radioligand displacement (NMDA, PCP): 88%
- NMDA, MK-801(%) radioligand displacement (NMDA, MK-801): 89%
- NMDA, glycine (%) radioligand displacement (NMDA, glycine): −5%
- NMDA, glutamate (%) radioligand displacement (NMDA, glutamate): 6%
- NMDA, polyamine (%) radioligand displacement (NMDA, polyamine): 1%

Compound: C[C@@H](O)[C@H](N)C(=O)N1CCC[C@H]1C(=O)N1CCC[C@H]1C(=O)N[C@H](C(N)=O)[C@@H](C)O [Rapastinel] (H-TPPT-NH2)
- level at time molar ([4]; brain (mPFC) microdialysate, 10 mg/kg): ~30 nM
- Tmax ([4]; in vivo): ~20 min
- half-life ([4]; in vivo): ~20 min

Compound: CN[C@]1(c2ccccc2Cl)CCCCC1=O [S-ketamine]
- NMDA, PCP (%) radioligand displacement (NMDA, PCP): 84%
- NMDA, MK-801(%) radioligand displacement (NMDA, MK-801): 98%
- NMDA, glycine (%) radioligand displacement (NMDA, glycine): 0%
- IC50 ([2]; read-out: IC50, inhibition of NMDAR-mediated [Ca2+]i accumulation): ~1000 nM
- NMDA, glutamate (%) radioligand displacement (NMDA, glutamate): −6%
- NMDA, polyamine (%) radioligand displacement (NMDA, polyamine): −17%

Compound: N[C@@H](CCC(=O)O)C(=O)O [glutamate]
- Receptor activation, % of 1 μM glutamate, mutated NR2B (R393E) [5]: 22.6 ± 1.2%
